Laboratory results from ChEMBL document CHEMBL1649291, “ADS-J1 inhibits human immunodeficiency virus type 1 entry by interacting with the gp41 pocket region and blocking fusion-active gp41 core formation” (Antimicrob Agents Chemother, 2009).
The source made the active and inactive calls. The calls are words filed in the database; no cut-off is given here. Peptide text beside a SMILES is read from it.

What was measured:
[1] = tested on: MT2; test: Inhibition of to HIV1 3B gp120 binding to CD4-positive human MT2 cells at 10 ug/ml by ELISA; type: cell-based; conditions: Human immunodeficiency virus 1
[2] = tested on: Human immunodeficiency virus 1; test: Binding affinity to IQ pocket of HIV1 3B gp41 at 1 uM after 30 mins by SPR assay
[3] = target: C-X-C chemokine receptor type 4 (Homo sapiens) (UniProt P61073); test: Inhibition of MAb12G5 binding to CXCR4 in human CEM cells at 25 uM by ELISA; type: cell-based; conditions: CCRF-CEM
[4] = tested on: Human immunodeficiency virus 1; conditions: 3B, 1 uM
[5] = tested on: Human immunodeficiency virus 1; test: Binding affinity to IQNI7 pocket of HIV1 3B gp41 at 1 uM after 30 mins by SPR assay
[6] = tested on: Human immunodeficiency virus 1; conditions: 3B, 1 uM; remark: listed apart in the source
[7] = tested on: Human immunodeficiency virus 1; test: Antiviral activity against HIV1 3B infected in human MT2 cells assessed as inhibition of viral p24 antigen production at 5 uM after 8 hrs by ELISA
[8] = tested on: Human immunodeficiency virus 1; test: Inhibition of HIV1 3B gp41 fusion-active core formation after 30 mins by N-PAGE
How it was run: (§1)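 Native PAGE: N36 incubated with compound or PBS (or, for the preformed case, N36 with C34) at 37°C 30 min before adding the third component; final peptides 40 µM, compounds 100 µM; further 30 min 37°C. Mixed 1:1 with native sample buffer, run on 18% Tris-glycine gels at 125 V, room temperature, 2 h; Coomassie staining.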

[9] = tested on: Human immunodeficiency virus 1; test: (§2) Inhibition of HIV1 3B gp41 fusion-active core formation after 30 mins by sandwich ELISA
How it was run: (§3)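 After 30 min at 37°C, mixtures added to wells coated with anti-6-HB rabbit IgG (10 µg/ml); detected with MAb NC-1, biotin anti-mouse IgG, SA-HRP, TMB at A450. Triplicates; percent inhibition calculated.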

[10] = as §2; parameters: species or system Human immunodeficiency virus 1; how it was run: as §3
[11] = tested on: Human immunodeficiency virus 1; test: Induction of alteration of preformed structural configuration of N36-C34 complex in HIV1 3B gp41 at 10 to 40 uM after 30 mins by spectroscopy
How it was run: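 Preformed-complex CD control: N36 and C34 incubated together 37°C 30 min, then compound or PBS added for a further 30 min at 37°C; final peptides 10 µM each, compound 40 µM, in PBS pH 7.2. Spectra at room temperature, blank-subtracted; helicity from 222 nm ellipticity versus −33,000 deg cm2 dmol−1.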

[12] = tested on: MT2; test: Inhibition of HIV1 3B gp41-mediated cell-cell fusion between viral envelope expressing virus-infected human H9 cells to human MT2 cells at 10 uM measured after drug washout by fluorescence assay; type: cell-based; conditions: Human immunodeficiency virus 1
How it was run: (§4)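 Dye-transfer fusion: calcein-AM-labeled H9/HIV-1 IIIB cells cocultured with MT-2 cells (1:5) at 37°C for 2 h; compound at 10 µM either present throughout, or preincubated with H9/HIV-1 IIIB or with MT-2 cells 37°C 30 min then removed by two washes before adding partner cells. Fused and unfused labeled cells counted by fluorescence microscopy; triplicates, mean ± SD.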

[13] = tested on: Human immunodeficiency virus 1; test: Binding affinity to HIV1 3B gp41 assessed as alteration of structural configuration of N36-C34 complex at 10 to 40 uM after 30 mins by spectroscopy
How it was run: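 CD spectroscopy in PBS pH 7.2: N36 preincubated with compound or PBS 37°C 30 min, then C34 added and incubated a further 30 min at 37°C; final peptides 10 µM each, compound 40 µM. Spectra at room temperature, 0.1-cm path, blank-subtracted; α-helix content from mean residue ellipticity at 222 nm relative to −33,000 deg cm2 dmol−1.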

[14] = tested on: MT2; test: Inhibition of HIV1 3B gp41-mediated cell-cell fusion between viral envelope expressing virus-infected human H9 cells to human MT2 cells at 10 uM treated 30 mins before viral infection by fluorescence assay; type: cell-based; conditions: Human immunodeficiency virus 1
[15] = tested on: Human immunodeficiency virus 1; test: Antiviral activity against HIV1 3B infected in human MT2 cells assessed as inhibition of viral p24 antigen production at 5 uM after 1 hr by ELISA
[16] = tested on: Human immunodeficiency virus 1; test: Inhibition of preformed HIV1 3B gp41 fusion-active core formation at 40 to 100 uM after 30 mins by N-PAGE; how it was run: as §1
[17] = tested on: Human immunodeficiency virus 1; test: Binding affinity to HIV1 3B gp41 assessed as effect on N36K574D-C34D632K complex formation at 40 to 100 uM after 30 mins by N-PAGE
[18] = tested on: MT2; test: Inhibition of HIV1 3B gp41-mediated cell-cell fusion between viral envelope expressing human virus-infected H9 cells to human MT2 cells at 10 uM by fluorescence assay; type: cell-based; conditions: Human immunodeficiency virus 1; how it was run: as §4
[19] = tested on: MT2; test: Inhibition of HIV1 3B gp41-mediated cell-cell fusion between viral envelope expressing virus-infected human H9 cells to human MT2 cells at 10 uM treated before addition of human MT2 cells measured after drug washout by fluorescence assay; type: cell-based; conditions: Human immunodeficiency virus 1; how it was run: as §4
[20] = tested on: Human immunodeficiency virus 1; test: Inhibition of preformed HIV1 3B gp41 fusion-active core formation at 40 to 100 uM after 30 mins by sandwich ELISA
[21] = Inhibition of PIE7 binding to HIV1 3B gp41 after 30 mins by ELISA; parameters: species or system Human immunodeficiency virus 1

C-X-C chemokine receptor type 4 (Homo sapiens), sequence (P61073 whole entry): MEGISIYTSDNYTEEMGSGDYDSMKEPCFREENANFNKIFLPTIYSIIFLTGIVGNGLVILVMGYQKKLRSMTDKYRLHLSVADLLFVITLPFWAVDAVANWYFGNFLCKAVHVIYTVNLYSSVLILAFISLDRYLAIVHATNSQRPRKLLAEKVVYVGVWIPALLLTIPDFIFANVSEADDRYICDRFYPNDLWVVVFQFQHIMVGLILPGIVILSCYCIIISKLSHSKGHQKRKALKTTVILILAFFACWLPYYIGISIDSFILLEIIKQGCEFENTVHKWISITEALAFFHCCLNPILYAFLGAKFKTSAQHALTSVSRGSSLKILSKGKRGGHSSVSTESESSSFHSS

In the case of `CN1C(=O)[C@@H](c2cc(Cl)c(O)c(Cl)c2)NC(=O)[C@@H]2NC(=O)[C@@H](c3cc(Cl)c(O)c(Cl)c3)NC(=O)[C@H](NC(=O)C(=O)c3cc(Cl)c(O)c(Cl)c3)Cc3c[nH]c4c(cccc34)-c3cc2cc(c3O)Oc2ccc(cc2)C[C@H]1C(=O)N[C@@H](C(=O)O)c1ccc(O)cc1`, the inhibition [1] is reported as “Active”.
With `CC[C@H](C)[C@H](NC(=O)[C@H](CCC(=O)O)NC(=O)[C@H](CC(N)=O)NC(=O)[C@H](CCC(=O)O)NC(=O)[C@@H](NC(=O)[C@H](CCCCN)NC(=O)[C@H](CCCCN)NC(=O)[C@H](CCC(N)=O)NC(=O)[C@H](CCCCN)NC(=O)[C@H](CO)NC(=O)[C@H](CCC(=O)O)NC(=O)[C@@H](NC(=O)[C@H](CCC(=O)O)NC(=O)[C@H](CCC(=O)O)NC(=O)[C@@H](NC(=O)[C@H](CCCCN)NC(=O)[C@H](CC(=O)O)NC(=O)[C@H](CCC(=O)O)NC(=O)[C@@H](NC(=O)[C@H](CCC(N)=O)NC(=O)[C@H](CCCCN)NC(=O)[C@H](CCSC)NC(=O)[C@@H](N)CCCNC(=N)N)[C@@H](C)CC)[C@@H](C)CC)[C@@H](C)CC)[C@@H](C)CC)C(=O)N[C@@H](C)C(=O)N[C@@H](CCCNC(=N)N)C(=O)N[C@H](C(=O)N[C@@H](CCCCN)C(=O)N[C@@H](CCCCN)C(=O)O)[C@@H](C)CC` the Activity [2] was “inactive”.
With `N=C(N)NCCC[C@H](NC(=O)[C@H](CS)NC(=O)[C@H](CCCCN)NC(=O)[C@H](CCCNC(=N)N)NC(=O)[C@H](Cc1ccc(O)cc1)NC(=O)[C@H](CS)NC(=O)[C@H](Cc1ccc(O)cc1)NC(=O)CNC(=O)[C@H](CCCCN)NC(=O)[C@H](Cc1ccc(O)cc1)NC(=O)[C@H](CS)NC(=O)[C@H](CCCCN)NC(=O)[C@H](CCCNC(=N)N)NC(=O)[C@H](Cc1ccc(O)cc1)NC(=O)[C@H](CS)NC(=O)[C@H](Cc1c[nH]c2ccccc12)NC(=O)[C@H](CCCNC(=N)N)NC(=O)[C@@H](N)CCCNC(=N)N)C(=O)O` (H-RRWCYRKCYKGYCYRKCR-OH) the inhibition [3] was “Active”.
For `c1cc(CN2CCCNCCNCCCNCC2)ccc1CN1CCCNCCNCCCNCC1`, the inhibition [4] was “inactive”, the Activity [5] was “inactive” and the inhibition [6] was “Active”.
With `Cc1cn([C@H]2C[C@H](N=[N+]=[N-])[C@@H](CO)O2)c(=O)[nH]c1=O` the inhibition [7] was “inactive”.
For `COc1ccc(S(=O)(=O)O)cc1/N=N/c1c(S(=O)(=O)O)cc2cc(Nc3nc(Nc4ccccc4)nc(Nc4cc(C)c(/N=N/c5cc(S(=O)(=O)O)cc6cc(S(=O)(=O)O)cc(O)c56)cc4OC)n3)ccc2c1O`, the inhibition [1] was “inactive”, the inhibition [8] was “Dose-dependent effect” and the inhibition [9] was “Dose-dependent effect”. The IC50 [10] was 3.36 µM, the Activity [11] was “inactive” and the inhibition [12] was 50%. The Activity [13] was “Active”, the inhibition [14] was “inactive” and the inhibition [15] was “Active”. For the same compound, the Activity [5] was “Active”, the inhibition [16] was “inactive” and the Activity [17] was “inactive”. The inhibition [18] was “Active”, the inhibition [19] was 80% and the inhibition [20] was “inactive”. The IC50 [21] was 0.68 µM and the inhibition [3] was 18%.
